Test results: ChEMBL document CHEMBL2062401, “New pyrimido[5,4-e]pyrrolo[1,2-c]pyrimidines: synthesis, 2D-QSAR, anti-inflammatory, analgesic and ulcerogenicity studies” (Eur J Med Chem, 2012)
Calls of active or inactive are those of the source. No cut-off for these calls is given here.

How the values were obtained:
[1] = system: Rattus norvegicus; assay: Antiinflammatory activity in Wistar albino rat assessed as inhibition of carrageenan-induced paw edema at 0.029 mmol/kg, po dosed 1 hr before carrageenan challenge measured 1 hr post carrageenan-induced inflammation; format: functional
Method in brief: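 Wistar albino rats of both sexes, 120–150 g, six per group, food withdrawn the day before. Given orally 0.029 mmol/kg in saline with a few drops of Tween 80, by stomach tube, 1 h before subplantar s.c. carrageenan (0.1 ml of 1%) into the right hind paw. Paw thickness measured at 1, 2, 3 and 4 h against baseline. % inhibition = 100 × (1 − Vt/Vc).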

[2] = system: Rattus norvegicus; assay: Antiinflammatory activity in Wistar albino rat assessed as inhibition of carrageenan-induced paw edema at 0.029 mmol/kg, po dosed 1 hr before carrageenan challenge measured 4 hrs post carrageenan-induced inflammation
[3] = system: Rattus norvegicus; assay: Antiinflammatory activity in Wistar albino rat assessed as inhibition of carrageenan-induced paw edema at 4 mg/kg, po dosed 1 hr before carrageenan challenge measured after carrageenan-induced inflammation; format: functional
Method in brief: (§1)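 Rat carrageenan paw oedema, six animals per group. Oral doses of 1, 2, 4 and 6 mg/kg in saline/Tween 80 given 1 h before 0.1 ml of 1% carrageenan s.c. into the right hind paw. Oedema measured as thickness increase over baseline. % inhibition = 100 × (1 − Vt/Vc). IC50 derived from the dose–response and reported in mg/kg and µmol/kg.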

[4] = system: Mus musculus; assay: Analgesic activity in Swiss albino mouse assessed as inhibition of acetic acid-induced writhing at 0.029 mmol/kg. po dosed 1 hr before acetic acid challenge and measured during 30 mins post acetic acid challenge relative to indomethacin; format: functional; settings: read-out: INH
Method in brief: (§2)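 Swiss albino mice of either sex, 18–22 g, six per group. Oral suspension at 0.029 mmol/kg given 1 h before 0.3 ml of 1% acetic acid i.p. Contractions counted for 30 min, starting 5 min after injection. % protection = (n − n')/n × 100 against control writhing. Potency% = % inhibition of test / % inhibition of indomethacin × 100. Mean ± SEM, ANOVA with post hoc test.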

[5] = system: Mus musculus; assay: Analgesic activity in Swiss albino mouse assessed as inhibition of acetic acid-induced writhing at 0.029 mmol/kg. po dosed 1 hr before acetic acid challenge and measured during 30 mins post acetic acid challenge; format: functional; method in brief: as §2
[6] = molecular target: Prostaglandin G/H synthase 1 (Homo sapiens) (UniProt P23219); assay: Inhibition of COX1 by Cayman's COX activity assay
Method in brief: (§3)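 COX peroxidase activity measured with a commercial COX activity assay kit (Kulmacz and Lands method), per manufacturer's instructions; % inhibition of COX-1 and COX-2 determined, selectivity expressed as ratio of COX-1 to COX-2 % inhibition.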

[7] = system: Rattus norvegicus; assay: Antiinflammatory activity in Wistar albino rat assessed as inhibition of carrageenan-induced paw edema at 6 mg/kg, po dosed 1 hr before carrageenan challenge measured after carrageenan-induced inflammation; format: functional; method in brief: as §1
[8] = species: Homo sapiens; assay: Selectivity index, ratio of inhibition of COX1 to inhibition of COX2 by Cayman's COX activity assay; method in brief: as §3
[9] = system: Rattus norvegicus; assay: Antiinflammatory activity in Wistar albino rat assessed as inhibition of carrageenan-induced paw edema at 1 mg/kg, po dosed 1 hr before carrageenan challenge measured after carrageenan-induced inflammation; format: functional; method in brief: as §1
[10] = system: Rattus norvegicus; assay: Gastrointestinal toxicity in Wistar albino rat assessed as incidence of stomach ulceration at 0.029 mmol/kg, po followed by another two compound doses in second and third days measured on fourth day post dose by acute ulcerogenicity study; format: organism-based; settings: in vivo
Method in brief: (§4)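 Adult Wistar rats of both sexes, 120–150 g, groups of 6, fasted 20 h; oral dose suspended in 1% Tween (vehicle group 1% Tween); fasted 2 h, fed 2 h, fasted 20 h; further doses on days 2 and 3. Scored: % incidence/10, mean ulcers per rat, mean severity score; ulcer index = sum of the three.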

[11] = system: Rattus norvegicus; assay: Antiinflammatory activity in Wistar albino rat assessed as inhibition of carrageenan-induced paw edema at 0.029 mmol/kg, po dosed 1 hr before carrageenan challenge measured 2 hrs post carrageenan-induced inflammation
[12] = system: Rattus norvegicus; assay: Antiinflammatory activity in po dosed Wistar albino rat assessed as inhibition of carrageenan-induced paw edema dosed 1 hr before carrageenan challenge measured after carrageenan-induced inflammation; format: functional, organism-based; method in brief: as §1
[13] = system: Rattus norvegicus; assay: Antiinflammatory activity in Wistar albino rat assessed as inhibition of carrageenan-induced paw edema at 2 mg/kg, po dosed 1 hr before carrageenan challenge measured after carrageenan-induced inflammation; format: functional; method in brief: as §1
[14] = system: Rattus norvegicus; assay: Gastrointestinal toxicity in Wistar albino rat assessed as incidence of stomach ulceration at 0.029 mmol/kg, po; format: organism-based; settings: in vivo
Method in brief: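 Rats given single oral dose suspended in saline with few drops Tween 80 (groups of 6); killed under deep ether anaesthesia 5 h after treatment; stomach opened along greater curvature and examined for lesions or bleeding; ulceration expressed as number of rats affected per group.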

[15] = Lipophilicity, log P of the compound; format: physicochemical; settings: octanol/water
[16] = system: Rattus norvegicus; assay: Antiinflammatory activity in Wistar albino rat assessed as inhibition of carrageenan-induced paw edema at 0.029 mmol/kg, po dosed 1 hr before carrageenan challenge measured 3 hrs post carrageenan-induced inflammation
[17] = system: Rattus norvegicus; assay: Gastrointestinal toxicity in Wistar albino rat assessed as stomach ulcer index at 0.029 mmol/kg, po followed by another two compound doses in second and third days measured on fourth day post dose by acute ulcerogenicity study; format: organism-based; settings: in vivo; method in brief: as §4

Prostaglandin G/H synthase 1 (Homo sapiens), sequence (P23219 whole entry): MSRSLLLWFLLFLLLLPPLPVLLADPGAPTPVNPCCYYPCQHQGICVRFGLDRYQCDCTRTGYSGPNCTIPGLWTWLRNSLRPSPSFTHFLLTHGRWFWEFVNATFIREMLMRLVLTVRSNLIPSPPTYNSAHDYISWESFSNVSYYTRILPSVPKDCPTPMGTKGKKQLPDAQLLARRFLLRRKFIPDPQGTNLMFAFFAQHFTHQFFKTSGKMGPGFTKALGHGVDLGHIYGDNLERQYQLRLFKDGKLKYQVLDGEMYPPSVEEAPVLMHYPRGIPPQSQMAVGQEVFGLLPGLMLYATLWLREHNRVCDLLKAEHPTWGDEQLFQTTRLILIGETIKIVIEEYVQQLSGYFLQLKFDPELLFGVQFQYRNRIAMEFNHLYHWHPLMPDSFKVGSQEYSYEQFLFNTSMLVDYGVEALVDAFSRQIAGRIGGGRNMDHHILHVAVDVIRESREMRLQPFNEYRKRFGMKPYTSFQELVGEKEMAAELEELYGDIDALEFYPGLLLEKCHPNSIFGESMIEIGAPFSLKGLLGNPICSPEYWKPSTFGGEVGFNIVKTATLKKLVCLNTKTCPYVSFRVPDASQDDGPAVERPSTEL

Compound | inhibition in vivo at 29 µmol/kg [1] [%] | inhibition in vivo at 29 µmol/kg [2] [%] | inhibition in vivo at 4 mg/kg [3] [%] | writhing inhibition relative to indomethacin (potency %) at 29 µmol/kg [4] [%] | inhibition in vivo at 29 µmol/kg [5] [%] | inhibition [6] | inhibition in vivo at 6 mg/kg [7] [%] | Ratio [8] | inhibition in vivo at 1 mg/kg [9] [%] | Activity [10] [%] | inhibition in vivo at 29 µmol/kg [11] [%] | IC50 [12] [µmol/kg] | inhibition in vivo at 2 mg/kg [13] [%] | Activity [14] | logP [15] | inhibition in vivo at 29 µmol/kg [16] [%] | UI [17]
Cc1c(NC(=O)c2nc3c(c(=O)[nH]2)C2CCCN2C(=O)N3c2ccccc2)c(=O)n(-c2ccccc2)n1C (centres undefined) | 78 | 83 | 78 | 95.7 | 63.3 | Active | 77 | 1.3 | 30 | 5 | 68 | 6 | 48 | Non-toxic | 2.09 | 78 | 7.16
Cc1cc(-c2ccccc2)nn1C(=O)c1nc2c(c(=O)[nH]1)C1CCCN1C(=O)N2c1ccccc1 (centres undefined) | 78 | 62 | 65 | 59.8 | 39.6 | Active | 60 | 1.02 | 20 | 6.66 | 65 | 8 | 45 | Non-toxic | 3.7 | 59 | 10.94
O=C(O)Cc1nc2c(c(=O)[nH]1)C1CCCN1C(=O)N2c1ccccc1 (centres undefined) | 77 | 80 | 64 | 87.2 | 57.6 |  | 74 |  | 20 | 8.33 | 70 | 10 | 40 | Toxic | 0.749 | 72 | 10.49
CCOC(=O)Cc1nc2c(c(=O)[nH]1)C1CCCN1C(=O)N2c1ccccc1 (centres undefined) | 81 | 89 | 60 | 107 | 70.8 |  | 64 |  | 12 | 5 | 80 | 11 | 32 | Non-toxic | 1.53 | 90 | 7
